Article PMC7438818 (CPT: Pharmacometrics & Systems Pharmacology, 2020)
Where two headings read alike, the source gives them in different places. One block for each molecule: values may come before it.

Tests used:
[1] = system: TNFα release; assay: Simulated dose-response and equipotent dose relationship from the PK/PD model; type: in vivo, human; conditions: for TNFα inhibition at the highest studied doses: dose-response curves
Method in brief: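 The fitted PK/PD model was simulated to give dose-response curves, with response defined as average TNFα inhibition over 24 h after 5 consecutive daily oral doses. Confidence intervals came from repeated simulations using parameters sampled from the estimated covariance matrix. Equipotent doses were defined as those giving the same average inhibition. Their confidence intervals accounted simultaneously for the uncertainty of both dose-responses.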

[2] = type: in vivo, human
[3] = system: release of the cytokines TNFα, interferon-γ, interleukin-6, interleukin-8, macrophage inflammatory protein-1α and -1β; type: in vivo, human; conditions: total plasma concentrations; six pro-inflammatory cytokines
Method in brief: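 Static nonlinear mixed effects sigmoid Imax models related observed total plasma drug concentrations to ex vivo LPS-stimulated release of TNFα, IFN-γ, IL-6, IL-8, MIP-1α and MIP-1β. Data were pooled from the single and multiple ascending dose studies. Lognormal between-subject variability was used, with lognormal residual error (additive on log scale). Models were estimated by FOCE.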

[4] = system: TNFα release; assay: TNFα PK/PD model, lipopolysaccharide-stimulated whole blood ex vivo assay; type: in vivo, human; conditions: for Sigmoidicity parameter γ: Imax-model of TNFα inhibition
Method in brief: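 Whole blood was drawn straight into LPS-containing tubes and incubated, then ex vivo TNFα was measured. With PK parameters fixed, one common sigmoid Imax model was fitted for both compounds, driven by a weighted sum of plasma and transduction-compartment concentrations. The weight was estimated from data. The driving concentration was total for the test compound and unbound for the reference steroid. Nonlinear mixed effects, FOCE.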

[5] = literature average of plasma protein binding parameters ref 24, 25, 26, 27; cited from earlier work
[6] = type: in vivo, human; remark: listed apart in the source
Method in brief: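 Data pooled from single ascending dose (2–155 mg) and multiple ascending dose (10, 20, 40, 80, 125 mg) studies in healthy volunteers; prediabetic obese cohort and sub-LLOQ (5 nM) data excluded. Two-compartment model with first-order absorption and lag time on total plasma concentrations. Oral dose entered as a linear covariate on relative bioavailability and as a covariate on absorption rate. Lognormal interoccasion variability for days 1 and 5. Fitted by nonlinear mixed effects, FOCE.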

[7] = ref data on file, AstraZeneca; cited from earlier work
[8] = average over 24 hours following 5 consecutive daily doses
[9] = unbound prednisolone, oral (apparent)

half-life ([2]; human, plasma, oral): 1.9 h
Contribution of the first phase to AUC ([2]; unbound prednisolone): 66%
Inter-compartment clearance Q ([2]; unbound prednisolone): 5.81 L/h
Mean transit time tm ([2]; unbound prednisolone): 0.772 h
Peripheral volume of distribution Vp ([2]; unbound prednisolone): 23.6 L
Central volume of distribution Vc [2, 9]: 352 L
Clearance CL [2, 9]: 110 L/h
No. of transit compartments n ([2]; unbound prednisolone, transit compartment absorption): 8.11
Compound: C[C@]12C=CC(=O)C=C1CC[C@@H]1[C@@H]2[C@@H](O)C[C@@]2(C)[C@H]1CC[C@]2(O)C(=O)CO [prednisolone]
TNFα inhibition at the highest studied doses [1, 8]: 60–75%
Equipotent dose of prednisolone ([1]; equipotent to 40 mg AZD9567, 95% CI of 14–29 mg): 20 mg
Estimated TNFα inhibition ([1]; prednisolone 20 mg, average over 24 hours following 5 consecutive daily doses): 43%
Inhibition of cytokine release [3]: inhibited the release of the cytokines
Sigmoidicity parameter γ [4]: 1.33
Unbound fraction, high limit, literature average [5]: 53%
Unbound fraction, low limit, literature average [5]: 9%

Absorption rate constant ka0 ([6]; absorption rate in the limit of zero dose): 38.2 h⁻¹
Covariate model (dose on F) s ([6]; decrease in relative bioavailability F per mg dose, F=1-s×Dose): 0.00253 mg⁻¹
Covariate model (dose on ka) α ([6]; dose-dependent absorption rate): 0.0592 mg⁻¹
Covariate model (dose on ka) λ ([6]; dose-dependent absorption rate): 0.103
Decrease of relative bioavailability ([6]; for every additional 4 mg AZD9567 dosed): ~ 1 % unit
half-life ([6]; human, plasma, oral): 4.4 h
Intercompartment clearance Q ([6]; total AZD9567): 0.500 L/h
Peripheral volume of distribution Vp ([6]; total AZD9567): 392 L
Clearance CL ([6]; total AZD9567, oral): 3.70 L/h
Central volume of distribution Vc ([6]; total AZD9567, oral (apparent)): 26.8 L
Contribution of the first phase to AUC ([6]; two-compartment model): 88%
Compound: CC(C)[C@H](NC(=O)C(C)(F)F)[C@H](Oc1ccc2c(cnn2-c2ccc(=O)n(C)c2)c1)c1ccccc1 [AZD9567]
Average TNFα inhibition ([1]; AZD9567 40 mg, average over 24 hours following 5 consecutive daily doses): 43%
TNFα inhibition at the highest studied doses [1, 8]: 60–75%
Equipotent dose of AZD9567 (95% CI) ([1]; equipotent to prednisolone 20 mg): 40 mg
Doses required for equipotency relative to prednisolone ([1]; in vivo): roughly twofold higher doses
Inhibition of cytokine release [3]: inhibited the release of the cytokines
Sigmoidicity parameter γ [4]: 1.40
Potency as inhibitor of TNFα release relative to prednisolone ([4]; unbound IC50 4.87 nM vs 17.0 nM): ~ 3.5 fold
Unbound clearance relative to prednisolone ([6]; implied by the low fraction unbound): more than fivefold higher unbound clearance
Unbound fraction [7]: ^c Derived from the estimate of IC50 for total AZD9567 concentrations using an unbound fraction of 0.637%.
